Test results reported in article PMC6467724 (Journal of medicinal chemistry, 2018).

What was measured:
[1] = Microsomal stability assay, rat liver microsomes; type: in vitro ADME, rat (male Sprague-Dawley); conditions: for Clhep (hepatic clearance), Rat: predicted from Clint, Qh 70 mL/min/kg
[2] = PK and tissue distribution assay, single oral dose; type: in vivo, BALB/c mice; conditions: for concentration at 4 h: BALB/c, mouse, po, 25 mg/kg
[3] = Microsomal stability assay, mouse liver microsomes; type: in vitro ADME, mouse (male CD-1); conditions: for Clhep (hepatic clearance), Mouse: predicted from Clint, Qh 90 mL/min/kg
[4] = Microsomal stability assay, human liver microsomes; type: in vitro ADME; conditions: for Clhep (hepatic clearance), Human: predicted from Clint, Qh 21 mL/min/kg
L. infantum CYP51 = L. infantum CYP51 (Leishmania infantum, UniProt A2TEF2); experiment: Spectral titration; type: binding; conditions: 0.5 μM CYP51, inhibitor 0.1–1 μM
Y strain T. cruzi CYP51A [5] = experiment: CYP51 activity inhibition; type: biochemical, Trypanosoma cruzi; conditions: Figure S1
Procedure, shortened: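 Y-strain T. cruzi CYP51A was expressed in E. coli and purified. Substrate was [3-3H]eburicol at 50 μM final and test compound at 1.1 μM final. After 60 s preincubation at 37 °C, 100 μM NADPH started the reaction. It ran 60 min, EtOAc extraction stopped it, and % inhibition was measured in triplicate, mean ± SD.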

Y strain T. cruzi CYP51A [6] = experiment: Spectral titration; type: binding, Trypanosoma cruzi; conditions: 0.5 μM CYP51, inhibitor 0.1–1 μM
Procedure, shortened: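 Y-strain T. cruzi CYP51A was expressed in E. coli and purified. It was titrated at 0.5 μM with test compound (0.1–1 μM) in 5 cm pathlength cuvettes. Difference spectra were read as Δ(A430−A411). Apparent dissociation constants came from nonlinear fits of absorbance change versus ligand concentration to the Morrison quadratic (tight-binding) equation.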

[7] = Mouse acute toxicity assay; type: in vivo; conditions: single oral dose 200 mg/kg, mice n=3, 48 h
[8] = rat pooled liver microsomes 0.5 mg/mL, 1 μM test compound
[9] = Balb/c mice, single oral dose 25 mg/kg
[10] = mouse pooled liver microsomes 0.5 mg/mL, 1 μM test compound
[11] = human pooled liver microsomes 0.5 mg/mL, 1 μM test compound
[12] = 4 hours after single oral 25 mg/kg, Balb/c mice, ±SEM, n=2, nd = below 0.1 μM

Row | Molecule | Clhep (hepatic clearance), Rat [1] [mL/min/kg body weight] | Clint (estimated intrinsic clearance), Rat [1, 8] [mL/min/kg body weight] | Plasma life time (time until the compound becomes undetectable) [2, 9] [h] | Clint (estimated intrinsic clearance), Mouse [3, 10] [mL/min/kg body weight] | Clhep (hepatic clearance), Mouse [3] [mL/min/kg body weight] | Clint (estimated intrinsic clearance), Human [4, 11] [mL/min/kg body weight] | Clhep (hepatic clearance), Human [4] [mL/min/kg body weight] | also measured
1 | O=C(N[C@@H](Cn1ccnc1)c1ccc(-c2ccc(F)cc2)cc1Cl)c1ccc(-c2nnc(-c3ccccn3)o2)cc1 [Compound 2, (R)-N-(1-(3-Chloro-4´-fluoro-[1,1´-biphenyl]-4-yl)-2-(1H-imidazol-1-yl)ethyl)-4-(5-(pyridin-2-yl)-1,3,4-oxadiazol-2-yl)benzamide] | 20.8 | 29.7 | 10 | 105 | 48.4 | 22.3 | 10.8 | –
2 | O=C(N[C@@H](Cn1ccnc1)c1ccc(-c2ccccc2)cc1Cl)c1ccc(-c2nnc(-c3ccccc3)o2)cc1 [Compound 4, (R)-N-(1-(3-Chloro-[1,1´-biphenyl]-4-yl)-2-(1H-imidazol-1-yl)ethyl)-4-(5-phenyl-1,3,4-oxadiazol-2-yl)benzamide] | 46.9 | 142 | <10 | 34.2 | 24.8 | 20.9 | 10.5 | Plasma Cp, max ([2]; Balb/c mice, single oral dose 25 mg/kg, nd = below 0.1 μM (detection limit)): 28 µM
3 | [2H]c1c([2H])c([2H])c(-c2ccc([C@H](Cn3ccnc3)NC(=O)c3ccc(-c4nnc(-c5ccccc5)o4)cc3)c(Cl)c2)c([2H])c1[2H] [Compound 5, (R)-N-(1-(3-Chloro-[1,1´-biphenyl]-4-yl-2´,3´,4´,5´,6´-d5)-2-(1H-imidazol-1-yl)ethyl)-4-(5-phenyl-1,3,4-oxadiazol-2-yl)benzamide] | 45.6 | 131 | <16 | 220 | 63.9 | 21.2 | 10.6 | concentration at 4 h ([2]; blood): 4 ± 2 µM; concentration at 4 h ([2]; brain): 0.2 µM; concentration at 4 h ([2]; heart): 3 ± 0.5 µM; concentration at 4 h ([2]; lung): 26 ± 4 µM; Cp,max, fold lower (vs compound 4) ([2]; single oral 25 mg/kg): 2 fold
4 | CS(=O)(=O)c1ccc(-c2ccc([C@H](Cn3ccnc3)NC(=O)c3ccc(-c4nnc(-c5ccccc5)o4)cc3)c(Cl)c2)cc1 [Compound 6, (R)-N-(1-(3-Chloro-4´-(methylsulfonyl)-[1,1´-biphenyl]-4-yl)-2-(1H-imidazol-1-yl)ethyl)-4-(5-phenyl-1,3,4-oxadiazol-2-yl)benzamide] | 31.7 | 58.1 | – | 127 | 52.6 | 11.6 | 7.46 | Oral bioavailability ([2]; single oral 25 mg/kg, no trace in plasma or tissues except intestine): not orally bioavailable
5 | O=C(N[C@@H](Cn1ccnc1)c1c(F)cc(-c2ccc(F)cc2)cc1F)c1ccc(-c2nnc(-c3ccccc3)o2)cc1 [Compound 7, (R)-N-(2-(1H-Imidazol-1-yl)-1-(3,4´,5-trifluoro-[1,1′-biphenyl]-4-yl)ethyl)-4-(5-phenyl-1,3,4-oxadiazol-2-yl)benzamide] | 31.1 | 55.8 | >24 | 237 | 65.2 | 19.4 | 10.1 | Apparent binding affinity to L. infantum CYP51 (L. infantum CYP51): low nanomolar concentration range; Inhibition of Y strain T. cruzi CYP51A enzymatic activity (Y strain T. cruzi CYP51A [5]): completely inhibited; Apparent binding affinity to Y strain T. cruzi CYP51A (Y strain T. cruzi CYP51A [6]): low nanomolar concentration range; Acute toxicity, clinical observation [7]: No detectable side effects
6 | O=C(N[C@@H](Cn1ccnc1)c1ccc(Cl)cc1Cl)c1ccc(-c2nnc(-c3ccc(OCC(F)(F)F)cc3F)o2)cc1 [Compound 8, (R)-N-(1-(2,4-Dichlorophenyl)-2-(1H-imidazol-1-yl)ethyl)-4-(5-(2-fluoro-4-(2,2,2-trifluoroethoxy)phenyl)-1,3,4-oxadiazol-2-yl)benzamide] | 33.5 | 64.3 | – | 87.7 | 44.4 | 16.5 | 9.24 | –
7 | O=C(N[C@@H](Cn1ccnc1)c1ccc(Cl)cc1Cl)c1ccc(-c2nnc(-c3ccc(F)c(F)c3)o2)cc1 [Compound 9, (R)-N-(1-(2,4-Dichlorophenyl)-2-(1H-imidazol-1-yl)ethyl)-4-(5-(3,4-difluorophenyl)-1,3,4-oxadiazol-2-yl)benzamide] | 21.4 | 30.9 | – | 55.8 | 34.5 | 7.53 | 5.54 | Apparent binding affinity to L. infantum CYP51 (L. infantum CYP51): low nanomolar concentration range; Inhibition of Y strain T. cruzi CYP51A enzymatic activity (Y strain T. cruzi CYP51A [5]): stronger potency; Apparent binding affinity to Y strain T. cruzi CYP51A (Y strain T. cruzi CYP51A [6]): low nanomolar concentration range; Acute toxicity, clinical observation [7]: No detectable side effects
8 | O=C(N[C@@H](Cn1ccnc1)c1ccc(-c2ccc(F)cc2)cc1Cl)c1ccc(-c2nnc(-c3ccccc3)o2)cc1 [VFV-Cl, (R)-N-(1-(3-Chloro-4´-fluoro-[1,1´-biphenyl]-4-yl)-2-(1H-imidazol-1-yl)ethyl)-4-(5-phenyl-1,3,4-oxadiazol-2-yl)benzamide] | 23.6 | 35.5 | – | 59.8 | 35.9 | 13.9 | 8.35 | Increase of concentrations in tissues at 50 mg/kg ([2]; 50 mg/kg vs 25 mg/kg, data not shown): about 1.5 fold; Metabolism ([M+34] metabolite) when extracted from mice plasma ([2]; 3 and 10 h after single oral 25 mg/kg, HPLC (Figure 4)): almost no metabolism
9 | (R)-N-(1-(3-Chloro-4´-(trifluoromethyl)-[1,1´-biphenyl]-4-yl)-2-(1H-imidazol-1-yl)ethyl)-4-(5-(pyridin-4-yl)-1,3,4-oxadiazol-2-yl)benzamide [Compound 3] | 29.9 | 52.3 | – | 99.0 | 47.1 | 23.5 | 11.1 | t½ (in vitro half-life), Rat [1, 8]: 54 min; Tissue distribution, Heart [2, 12]: 0.1 µM; Tissue distribution, Liver [2, 12]: 0.4 µM; Tissue distribution, Lung [2, 12]: 1 ± 1 µM; t½ (in vitro half-life), Mouse [3, 10]: 55 min; t½ (in vitro half-life), Human [4, 11]: 53 min
